Bioassay records (PubChem)
Only some compounds are listed: those with a hit (about 1.3% of all), similar ones and a draw of the others.
PGE2 EP2 inh – inhibitors of human EP2 prostaglandin E2 receptor; P43116; C6 glioma cells expressing human EP2, cAMP TR-FRET; cells stimulated with saturating PGE2; inhibition, % at 25 µM; 260,000 compounds, 0.52% hits; AID 1422;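 active means percent inhibition above 40 after rounding to a whole number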;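 further: rat C6 glioma host cells with rolipram phosphodiesterase inhibitor present; the protocol text gives 20 µM as final concentration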
Target sequence (P43116 whole entry, looked up): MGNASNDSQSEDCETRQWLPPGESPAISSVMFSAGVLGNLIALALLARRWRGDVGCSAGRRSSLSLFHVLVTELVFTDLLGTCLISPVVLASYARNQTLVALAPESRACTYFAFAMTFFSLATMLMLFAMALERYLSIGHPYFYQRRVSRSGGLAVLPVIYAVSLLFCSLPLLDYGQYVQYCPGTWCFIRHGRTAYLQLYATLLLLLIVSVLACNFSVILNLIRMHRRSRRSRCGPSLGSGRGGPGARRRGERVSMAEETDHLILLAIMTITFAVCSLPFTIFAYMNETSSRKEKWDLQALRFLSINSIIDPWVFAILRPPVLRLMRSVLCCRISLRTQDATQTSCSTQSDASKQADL
EP2 modulator – EP2 receptor (human) modulation; 260,000 compounds, 0.83% hits; EP2-expressing cells, cAMP HTRF FRET, PGE2 co-stimulation; induction, % at 25 µM;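 active means compounds whose cAMP rise, as percent of the full-agonist control response, exceeds 60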;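 further: rat C6 glioma line stably carrying human EP2 under a CMV promoter; the protocol text gives 20 µM as final concentration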
Furin inh – human furin inhibition; P09958; purified furin, fluorogenic substrate cleavage; inhibition, % at 20 µM or 30 µM; 220,000 compounds, 0.061% hits; in the data active means inhibition above about 25%
GASC-1 inh – inhibitors of human GASC-1 (JMJD2C) demethylase; Q9H3R0; GST-JMJD2C(1-420) H3K9me3 demethylation, DELFIA europium; inhibition, % at 2.35 µM; 330,000 compounds, 0.069% hits; AID 2099;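 active means more than half of a compound's replicate wells show inhibition beyond 50%, single wells judged on their own value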;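 further: signal counts dimethyl H3K9 product captured on neutravidin plate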
NR2E3 ag-1 – agonists of human NR2E3 nuclear receptor; CHO-S Gal4-NCOR/VP16-NR2E3 two-hybrid, luciferase; AID 602229; 360,000 compounds, 0.35% hits; inhibition of corepressor binding, % at 3.98 µM;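 active means inhibition above the mean of all tested compounds plus 3 SD, cut at about 70% in these data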;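 further: higher means lower luciferase signal from less NR2E3 corepressor binding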
NR2E3 ag-2 – activates human photoreceptor nuclear receptor NR2E3 | GST-NR2E3/biotin-RetCOR TR-FRET, 1536-well | 320,000 compounds, 0.12% hits | Q9Y5X4 | inhibition of corepressor binding, % at 4.78 µM | AID 2300;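 active means percent inhibition above the cutoff of mean plus 3 SD of all tested compounds, set per screening campaign, cut at about 20% in these data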
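System: GST-NR2E3 and biotin-RetCOR proteins; probe or stimulus: 7 nM biotin-RetCOR; doses: compound at 4.8 µM, single dose; schedule: Compound–protein incubation for 5 h at 4 °C; detection: time-resolved FRET; read-out: percent inhibition; controls: biotin wells as high control, 0.6% DMSO wells as low control; format: 1536-well plates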
Large screens that a line does not name were inactive.

O=C(CSc1nc2cccnc2n1Cc1ccccc1)N1CCCCC1	none (no result: Furin inh, GASC-1 inh, NR2E3 ag-1, NR2E3 ag-2)
Cc1cc(C)c2cc(C)c3nnc(SCC(=O)NCc4ccco4)n3c2c1	none (no result: Furin inh, GASC-1 inh, NR2E3 ag-1, NR2E3 ag-2)
N#CC(C#N)=C1C=CC=CN1/C(=C\c1ccco1)C(=O)c1ccc(Br)cc1	PGE2 EP2 inh 48.8
Cc1ccc2oc(=O)n(CCOc3ccccc3Cl)c2c1	none
CCc1nn(CC(=O)N(C)C)c(=O)c2cc3oc(C)cc3n12	none (no result: PGE2 EP2 inh, Furin inh, GASC-1 inh, NR2E3 ag-1, NR2E3 ag-2)
COc1ccc2[nH]c3c(NCCC4=CCCCC4)ncnc3c2c1	PGE2 EP2 inh 74.5 (no result: NR2E3 ag-2)
COc1cc(/C=N/NC(=Nc2ccc(C)cc2)c2nc3ccccc3s2)ccc1O	NR2E3 ag-1 90.8
O=C(NC1CCCC1)C(c1ccccc1Cl)N(Cc1ccco1)C(=O)Cc1cccs1 (stereo unspecified)	EP2 modulator 63.5 (no result: Furin inh, GASC-1 inh, NR2E3 ag-1, NR2E3 ag-2)
COc1ccc(Cl)cc1NC(=O)CN1C(=O)[C@H]2CCCN2C(=O)c2ccccc21	none (no result: Furin inh, GASC-1 inh, NR2E3 ag-1, NR2E3 ag-2)
COc1ccc(C(=O)O)cc1NC(=S)NC(=O)CSc1ccc(Cl)cc1	none (no result: PGE2 EP2 inh, EP2 modulator, Furin inh)
c1ccc2cc(-c3cc(-c4cc(-c5ccc6ccccc6c5)on4)no3)ccc2c1	PGE2 EP2 inh 45.3 (no result: Furin inh, GASC-1 inh, NR2E3 ag-1, NR2E3 ag-2)
O=C1N=C(N2CCCCC2)SC1=C1CCCC1	none
CC1CCc2c(sc3ncnc(SCC(=O)N4CCCC4)c23)C1 (stereo unspecified)	none (no result: Furin inh, GASC-1 inh, NR2E3 ag-1, NR2E3 ag-2)
COc1ccccc1NC(=O)c1sc(NC(=O)COc2ccccc2)c(C#N)c1C	EP2 modulator 65.6 (no result: Furin inh, GASC-1 inh, NR2E3 ag-1, NR2E3 ag-2)
Cn1cnc([N+](=O)[O-])c1Sc1nc(N)nc2c1ncn2[C@@H]1C[C@H](O)[C@@H](CO)O1	PGE2 EP2 inh 48.1 (no result: Furin inh, GASC-1 inh, NR2E3 ag-1, NR2E3 ag-2)
Cc1ccc(-c2nc(C(Cl)Cl)c3ccccc3n2)cc1	EP2 modulator 61.5
CCc1ccc2[nH]c(=O)c(CN(Cc3cccnc3)Cc3nnnn3C3CCCCC3)cc2c1	none (no result: Furin inh, GASC-1 inh, NR2E3 ag-1, NR2E3 ag-2)
O=C(NC1CCCCC1)C(c1ccco1)N(Cc1cccs1)C(=O)Cn1nnc2ccccc21 (stereo unspecified)	EP2 modulator 60.9
COc1cc(C2NC(=O)NC(C)=C2C(=O)Nc2ccccc2)cc(Cl)c1OCC(=O)O (stereo unspecified)	none (no result: Furin inh, GASC-1 inh, NR2E3 ag-1, NR2E3 ag-2)
CC(C)CC(=O)/C(=C\c1ccc(Cl)cc1Cl)n1cncn1	PGE2 EP2 inh 52.1 (no result: NR2E3 ag-2)
CC1CCc2c(sc3ncnc(SCC(=O)c4ccccc4)c23)C1 (stereo unspecified)	none
CCOC(=O)c1c(NC(=O)CSc2nnc(-c3ccccc3)o2)sc(C(C)=O)c1C	none
CC(=O)c1cccc(NC(=O)c2ccc(-c3ccccc3[N+](=O)[O-])o2)c1	PGE2 EP2 inh 47.0
CC(=O)C(Sc1nc(N2CCOCC2)nc(N2CCOCC2)n1)C(=O)Nc1ccccc1 (stereo unspecified)	GASC-1 inh 69.8
O=c1oc2ccccc2c(O)c1/C=C1\C=Nc2ccccc21	PGE2 EP2 inh 51.6
COC(=O)c1cc(C(=O)NCC2CCCCC2)cc([N+](=O)[O-])c1	none (no result: PGE2 EP2 inh, EP2 modulator, Furin inh)
O=C(Cc1ccc(Cl)cc1Cl)N1CCC(O)(c2ccccn2)CC1	none (no result: Furin inh, GASC-1 inh, NR2E3 ag-1, NR2E3 ag-2)
Cc1ncc(-c2ccncc2)c(C2CCCN(C(=O)c3cn(C)nc3C)C2)n1 (stereo unspecified)	none (no result: PGE2 EP2 inh, Furin inh, GASC-1 inh, NR2E3 ag-1, NR2E3 ag-2)
Cn1cnc([N+](=O)[O-])c1[Se]c1nc(N)nc2c1ncn2[C@H]1O[C@@H](CO)[C@H](O)[C@H]1O	PGE2 EP2 inh 42.2 (no result: Furin inh, GASC-1 inh, NR2E3 ag-1, NR2E3 ag-2)
CCc1[nH]n2c(=O)c(Cl)c(C)nc2c1-c1ccc(F)cc1	none (no result: Furin inh, GASC-1 inh, NR2E3 ag-1, NR2E3 ag-2)
CC(C)CC(=O)/C(=C/c1ccc(N(C)C)cc1)n1cncn1	none (no result: PGE2 EP2 inh, EP2 modulator, Furin inh)
CCOc1cc(S(=O)(=O)NCCc2ccccc2C)c(OCC)cc1-n1cnnn1	none
O=C(NC1CCCCC1)C(c1ccco1)N(C(=O)Cc1cccs1)c1ccc(F)cc1 (stereo unspecified)	EP2 modulator 66.2 (no result: Furin inh, GASC-1 inh, NR2E3 ag-1, NR2E3 ag-2)
COC(=O)Cn1cc(CN2CCc3nc(N4CCC(C)CC4)[nH]c(=O)c3C2)c2ccccc21	none (no result: Furin inh, GASC-1 inh, NR2E3 ag-1, NR2E3 ag-2)
CCN(c1ccccc1)c1nc(C#N)nc(N(CC)c2ccccc2)n1	none
O=C(Nc1ccccc1)c1nnsc1S(=O)c1ccc(Cl)cc1 (stereo unspecified)	PGE2 EP2 inh 142.3
C[C@@H]1OC(O[C@H]2[C@H](OC(=O)[C@]34CCC(C)(C)CC3C3=CCC5[C@@]6(C)CC[C@H](OC7O[C@@H](C)[C@H](O[C@@H]8OC[C@@H](O)[C@H](O)[C@H]8O)[C@@H](O)[C@H]7O)C(C)(C)C6CC[C@@]5(C)[C@]3(C)CC4O)OC[C@H](O)[C@H]2O)[C@H](O)[C@H](O)[C@H]1O[C@@H]1O[C@H](CO)[C@@H](O)[C@H](O)[C@H]1O (stereo partly specified)	PGE2 EP2 inh 107.7 (no result: Furin inh, GASC-1 inh, NR2E3 ag-1, NR2E3 ag-2)
Cn1nc(C(F)(F)F)c(/C=N/OC(=O)c2ccccc2)c1Cl	none
CC1(C)CC(=O)C2=C(C1)OC1=C(C(=O)CC(C)(C)C1)C2c1ccc(O)cc1O	PGE2 EP2 inh 98.2
